Experimental data from ChEMBL document CHEMBL4400527, “Development of bioactive gemcitabine-D-Lys6-GnRH prodrugs with linker-controllable drug release rate and enhanced biopharmaceutical profile” (Eur J Med Chem, 2019).
Each block holds one molecule with its values, some of them ahead of it.

How the values were obtained:
[1] = Stability of the compound in human plasma at 1 ug/ml measured up to 4 hrs by LC-MS/MS analysis; type: ADME, cell-free
Method in brief: (§1)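 Human plasma spiked with conjugate at 1 µg/mL. Triplicate 50 µL samples taken at 0, 0.08, 0.5, 1 and 4 h, mixed with 150 µL acetonitrile and stored at -80 °C. Intact conjugate and released gemcitabine followed.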

[2] = Stability of the compound in RPMI medium at 1 uM measured after 72 hrs by LC-MS/MS analysis; type: physicochemical
Method in brief: (§2)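 Conjugates at 1 µΜ incubated at 37 °C in RPMI with 10% FBS and 1% P/S. Triplicate samples taken at 0, 1, 2, 4, 8, 24, 48 and 72 h, mixed with initial mobile phase, stored at -80 °C. Analysed by LC-MS/MS.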

[3] = Prodrug activation in human DU145 cells assessed as gemcitabine release at 10 uM measured after 8 hrs by LC-MS/MS analysis; type: cell-based; conditions: du-145, 8 h
Method in brief: (§3)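 DU145 cells seeded at 2 x 10⁶ cells/well and exposed to 10 µΜ compound for 1, 4 or 8 h. Medium removed, cells washed twice with ice-cold PBS, lysed in ice-cold MeCN-water (3:2) by scraping, then vortexed, sonicated and spun 3 min at 16,060 g. Conjugate, gemcitabine and dFdU quantified per 10⁶ cells.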

[4] = target: T1, Gonadotropin-releasing hormone receptor (Homo sapiens, UniProt P30968); experiment: Displacement of [125I]-D-Tyr6-His5-GnRH from recombinant human GnRH receptor expressed in HEK293 cell membrane measured after 16 to 19 hrs by gamma counting method; type: cell membranes
T1 sequence (P30968 whole entry): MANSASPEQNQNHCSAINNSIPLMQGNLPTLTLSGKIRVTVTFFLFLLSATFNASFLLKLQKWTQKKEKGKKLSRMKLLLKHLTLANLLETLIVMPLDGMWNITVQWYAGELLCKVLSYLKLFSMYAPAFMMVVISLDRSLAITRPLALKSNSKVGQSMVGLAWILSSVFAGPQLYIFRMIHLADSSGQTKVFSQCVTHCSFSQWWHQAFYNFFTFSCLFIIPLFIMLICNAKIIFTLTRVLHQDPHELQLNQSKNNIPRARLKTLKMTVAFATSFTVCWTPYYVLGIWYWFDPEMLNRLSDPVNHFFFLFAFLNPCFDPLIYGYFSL
Method in brief: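 Membranes from HEK 293 cells stably expressing human GnRH-R were incubated with 100,000-120,000 cpm [¹²⁵I]-D-Tyr⁶-His⁵-GnRH plus increasing conjugate concentrations. Buffer was 25 mM HEPES, 1 mM CaCl₂, 10 mM MgCl₂, 0.5% BSA, pH 7.4, final volume 0.2 mL, 4 °C for 16-19 h. Samples filtered on PEI-soaked GF/C, washed with ice-cold Tris-HCl and gamma counted. Nonspecific binding defined with 1000 nM triptorelin.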

[5] = Prodrug activation in human plasma assessed as gemcitabine release at 1 ug/ml measured up to 4 hrs by LC-MS/MS analysis; type: cell-free; method in brief: as §1
[6] = Drug level in C57BL/6N mouse blood at 10 mg/kg, ip measured after 15 mins by LC-MS/MS analysis; type: ADME, organism-based; conditions: whole blood, read-out: Drug uptake
Method in brief: (§4)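 Male C57BL/6N mice, 8-12 weeks old, fasted overnight (n = 5/group), given conjugate 10 mg/kg (6.3 µmol/kg) IP in saline. Serial tail bleeds of 10 µL at 0.25, 0.5, 1, 2, 4, 6 and 8 h into 0.1 M citric acid, pH 4.5. Stored at -80 °C, processed by protein precipitation and evaporation. Conjugate, gemcitabine and dFdU measured.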

DU-145 = experiment: Antiproliferative activity against human DU145 cells measured after 72 hrs by MTT assay; type: functional, cell-based; conditions: DU-145, 72 h
Method in brief: (§5)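 Cells (RPMI for DU145, PC3, MDA-MB-231; DMEM for MCF7; 10% FBS, 37 °C, 5% CO₂) plated at 5 x 10³/well. After 24 h, medium replaced with compound at 10-40,000 nM for 72 h. MTT 0.3 mg/mL in PBS for 3 h, formazan dissolved in DMSO, OD at 570 nm with 690 nm reference. IC50 from four-parameter logistic fit; three experiments in triplicate.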

[7] = Prodrug activation in C57BL/6N mouse blood assessed as dFdU release at 10 mg/kg, ip measured up to 8 hrs by LC-MS/MS analysis; type: organism-based; conditions: in vivo; method in brief: as §4
PC-3 = experiment: Antiproliferative activity against human PC3 cells measured after 72 hrs by MTT assay; type: functional, cell-based; conditions: PC-3, 72 h; method in brief: as §5
[8] = Prodrug activation in human DU145 cells assessed as dFdU release at 10 uM measured after 8 hrs by LC-MS/MS analysis; type: cell-based; conditions: du-145, 8 h; method in brief: as §3
MCF7 = experiment: Antiproliferative activity against human MCF7 cells measured after 72 hrs by MTT assay; type: functional, cell-based; conditions: MCF7, 72 h; method in brief: as §5
MDA-MB-231 = experiment: Antiproliferative activity against human MDA-MB-231 cells measured after 72 hrs by MTT assay; type: functional, cell-based; conditions: MDA-MB-231, 72 h; method in brief: as §5
[9] = AUC (1 to 8 hrs) in human DU145 cells assessed per million cells at 10 uM by LC-MS/MS analysis; type: ADME, cell-based; design: time 1-8 hr, dose 10 uM; conditions: du-145, 10 µM; method in brief: as §3
[10] = Drug level in C57BL/6N mouse blood at 10 mg/kg, ip measured after 30 mins by LC-MS/MS analysis; type: ADME, organism-based; conditions: whole blood, read-out: Drug uptake; method in brief: as §4
[11] = Cmax in human DU145 cells assessed per million cells at 10 uM measured after 4 hrs by LC-MS/MS analysis; type: ADME, cell-based; design: dose 10 uM; conditions: du-145, 4 h; method in brief: as §3
[12] = Prodrug activation in C57BL/6N mouse blood assessed as dFdU release at 10 mg/kg, ip measured after 1 hr by LC-MS/MS analysis; type: organism-based; conditions: in vivo; method in brief: as §4
[13] = Prodrug activation in C57BL/6N mouse blood assessed as gemcitabine release at 10 mg/kg, ip measured up to 8 hrs by LC-MS/MS analysis; type: organism-based; conditions: in vivo; method in brief: as §4
[14] = Prodrug activation in C57BL/6N mouse blood assessed as gemcitabine release at 10 mg/kg, ip measured after 30 mins by LC-MS/MS analysis; type: organism-based; conditions: in vivo, 0.5 h; method in brief: as §4
[15] = Stability of the compound in RPMI medium assessed as compound degradation at 1 uM measured <24 hrs by LC-MS/MS analysis; type: physicochemical; conditions: read-out: Drug degradation; method in brief: as §2

Compound: CC(C)C[C@H](NC(=O)[C@@H](CCCCN)NC(=O)[C@H](Cc1ccc(O)cc1)NC(=O)[C@H](CO)NC(=O)[C@H](Cc1c[nH]c2ccccc12)NC(=O)[C@H](Cc1cnc[nH]1)NC(=O)[C@@H]1CCC(=O)N1)C(=O)N[C@@H](CCCNC(=N)N)C(=O)N1CCC[C@H]1C(=O)NCC(N)=O
- IC50 [4]: 10.5 nM
- IC50 (DU-145): > 40 µM
- IC50 (PC-3): > 40000 nM
- IC50 (MCF7): > 40000 nM
- IC50 (MDA-MB-231): > 40000 nM

Compound: Nc1ccn([C@@H]2O[C@H](CO)[C@@H](O)C2(F)F)c(=O)n1 [GEMCITABINE]
- IC50 (DU-145): 0.213 µM
- IC50 (PC-3): 416 nM
- IC50 (MCF7): 38 nM
- IC50 (MDA-MB-231): 1570 nM
- concentration at 0.5 h [10]: 3 ng/mL

Continued, values first:

- Stability [1]: Stable
- Stability [2]: Stable
- Drug metabolism [3]: Metabolite_Notdetected
- IC50 [4]: 0.69 nM
- Drug metabolism [5]: Metabolite_Notdetected
- concentration at 0.25 h [6]: 4000 ng/mL
- IC50 (DU-145): > 40 µM
- Drug metabolism [7]: Metabolite_Notdetected
- IC50 (PC-3): > 40000 nM
- Drug metabolism [8]: Metabolite_Notdetected
- IC50 (MCF7): 621 nM
- IC50 (MDA-MB-231): > 40000 nM
- AUC [9]: 62.8 ng/10^6 cells × hr
- concentration at 0.5 h [10]: 4000 ng/mL
Compound: CC(C)C[C@H](NC(=O)[C@@H](CCCCNC(=O)OC[C@H]1O[C@@H](n2ccc(N)nc2=O)C(F)(F)[C@@H]1O)NC(=O)[C@H](Cc1ccc(O)cc1)NC(=O)[C@H](CO)NC(=O)[C@H](Cc1c[nH]c2ccccc12)NC(=O)[C@H](Cc1cnc[nH]1)NC(=O)[C@@H]1CCC(=O)N1)C(=O)N[C@@H](CCCNC(=N)N)C(=O)N1CCC[C@H]1C(=O)NCC(N)=O

- Stability [1]: Stable
- Stability [2]: Stable
- Drug metabolism [3]: Metabolite_Notdetected
- IC50 [4]: 0.11 nM
- Drug metabolism [5]: Metabolite_Notdetected
- concentration at 0.25 h [6]: 4000 ng/mL
- IC50 (DU-145): 9.76 µM
- Drug metabolism [7]: Metabolite_Notdetected
- Cmax [11]: 15 ng/10^6 cells in 4 h
- IC50 (PC-3): > 40000 nM
- Drug metabolism [8]: Metabolite_Notdetected
- IC50 (MCF7): 449 nM
- IC50 (MDA-MB-231): > 40000 nM
- AUC [9]: 88.7 ng/10^6 cells × hr
- concentration at 0.5 h [10]: 5000 ng/mL
Compound: CC(C)C[C@H](NC(=O)[C@@H](CCCCNC(=O)O[C@@H]1[C@@H](CO)O[C@@H](n2ccc(N)nc2=O)C1(F)F)NC(=O)[C@H](Cc1ccc(O)cc1)NC(=O)[C@H](CO)NC(=O)[C@H](Cc1c[nH]c2ccccc12)NC(=O)[C@H](Cc1cnc[nH]1)NC(=O)[C@@H]1CCC(=O)N1)C(=O)N[C@@H](CCCNC(=N)N)C(=O)N1CCC[C@H]1C(=O)NCC(N)=O

- Stability [1]: Unstable
- Drug metabolism [12]: 500 ng/mL
- Drug metabolism [3]: Metabolite_Detected
- IC50 [4]: 2.4 nM
- Drug metabolism [5]: Metabolite_Detected
- IC50 (DU-145): 0.684 µM
- Drug metabolism [13]: Metabolite_Detected
- Cmax [11]: 8 ng/10^6 cells
- Drug metabolism [14]: 300 ng/mL
- IC50 (PC-3): 937 nM
- Drug metabolism [8]: Metabolite_Notdetected
- degraded at 24 h, 1 µM [15]: 100%
- IC50 (MCF7): 55.5 nM
- IC50 (MDA-MB-231): 2390 nM
- AUC [9]: 38.6 ng/10^6 cells × hr
Compound: CC(C)C[C@H](NC(=O)[C@@H](CCCCNC(=O)CCCCCNC(=O)CCC(=O)OC[C@H]1O[C@@H](n2ccc(N)nc2=O)C(F)(F)[C@@H]1O)NC(=O)[C@H](Cc1ccc(O)cc1)NC(=O)[C@H](CO)NC(=O)[C@H](Cc1c[nH]c2ccccc12)NC(=O)[C@H](Cc1cnc[nH]1)NC(=O)[C@@H]1CCC(=O)N1)C(=O)N[C@@H](CCCNC(=N)N)C(=O)N1CCC[C@H]1C(=O)NCC(N)=O
